The values below come from ChEMBL document CHEMBL4765329, “Exploration of carbamide derived pyrimidine-thioindole conjugates as potential VEGFR-2 inhibitors with anti-angiogenesis effect” (Eur J Med Chem, 2020).

Usually IC50 stands for the concentration that inhibits the measured activity by half.

Structures are written as SMILES. Active and inactive are the calls of the source. The calls are words filed in the database; no cut-off is given here. Bounds are passed on as bounds.

The subject of one experiment is HepG2. In words: cells. The conditions noted are these: Homo sapiens, HepG2, 72 h.
The test system of the next experiment is PC-3. In words: cells. The note with it: Homo sapiens, PC-3, 72 h.
The next experiment concerns A549. In words: cells. The conditions noted are these: Homo sapiens, A549, 72 h.
For experiment [1], the system named is MDA-MB-231. In words: cells. The note with it: Homo sapiens, MDA-MB-231, 72 h.
Experiment [2] deals with MDA-MB-231. In words: Antimigratory activity against human MDA-MB-231 cells assessed as inhibition of cell migration at 2.5 uM measured after 24 hrs by phase contrast microscope based wound healing assay. In kind it is functional. Put shortly: (§1)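 Confluent MDA-MB-231 monolayers (DMEM, 10% FBS) were scratched with a sterile pipette tip and then treated. Wound closure was imaged by phase contrast microscopy after 24 h and compared with untreated control.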

Experiment [3] has as its system HUVEC. In words: Antiangiogenic activity against human HUVEC cells assessed as inhibition of tube formation measured after 16 hrs by matrigel based tube formation assay. In kind it is functional, cell-based. The conditions noted are these: dose 2.5-5 µM. A digest of the protocol: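 HUVECs were plated on Matrigel with 2.5 and 5 μM test agent, alongside a reference VEGFR-2 inhibitor. Tube networks were imaged, and quantification covered cell-covered area, tube length, branching points and total loops.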

The test system of experiment [4] is MDA-MB-231. In words: Antimigratory activity against human MDA-MB-231 cells assessed as inhibition of cell migration at 5 uM measured after 24 hrs by phase contrast microscope based wound healing assay. The format is functional. Put shortly:
as §1

For experiment [5], the system named is HUVEC. In words: Antimigratory activity against human HUVEC cells assessed as inhibition of cell invasion measured by inverted fluorescence microscope based transwell assay. In kind it is functional. The conditions noted are these: dose 2.5-5 µM. A digest of the protocol: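 A Boyden chamber (transwell) invasion assay used HUVECs passing through Matrigel and a membrane barrier. Treatment was 2.5 and 5 µM, with a reference VEGFR-2 inhibitor as standard. Invaded cells on the bottom side were compared with untreated control.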

`Cc1ccc(C)c(NC(=O)Nc2nc(Sc3c[nH]c4ccccc34)cc(N3CCN(Cc4ccccc4)CC3)n2)c1`: the concentration for half-maximal inhibition (IC50) is 16.4 µM with HepG2, 17.3 µM in the experiment on PC-3, above 50 µM with A549 and 19 µM in the experiment on MDA-MB-231 [1].
For `Cc1cc(Cl)ccc1NC(=O)Nc1nc(Sc2c[nH]c3ccccc23)cc(N2CCCC2)n1`, in that order: 7.15 µM, 12.9 µM, 8.93 µM and 9.44 µM.
As for `COc1ccc(NC(=O)Nc2nc(Sc3c[nH]c4ccccc34)cc(N3CCCC3)n2)cc1`, the 50% inhibitory concentration (IC50) in the experiment on HepG2 worked out at 20.3 µM; in the experiment with PC-3 it was 21.5 µM; in the experiment on A549, 11.8 µM; in the experiment with MDA-MB-231 [1], 13.1 µM.
For `COc1ccc(NC(=O)Nc2nc(Nc3cc(OC)cc(OC)c3)cc(Sc3c[nH]c4ccccc34)n2)cc1`, in that order: 17.4 µM, 15.1 µM, above 50 µM and 9.46 µM.
On to `O=C(Nc1ccccc1)Nc1nc(Nc2ccccc2)cc(Sc2c[nH]c3ccccc23)n1`, for which the IC50 is 14.4 µM in the experiment with HepG2, 26.4 µM in the experiment on PC-3, above 50 µM in the experiment with A549 and 35.9 µM with MDA-MB-231 [1].
The matching figures for `O=C(Nc1ccccc1)Nc1nc(Sc2c[nH]c3ccccc23)cc(N2CCN(Cc3ccccc3)CC2)n1`: 8.16 µM, 42.5 µM, above 50 µM and 10.2 µM.
For `COc1cc(NC(=O)Nc2nc(Nc3cc(OC)cc(OC)c3)cc(Sc3c[nH]c4ccccc34)n2)cc(OC)c1`, in that order: 24.8 µM, 11.6 µM, above 50 µM and above 50 µM.
For `O=C(Nc1ccc(Cl)cc1)Nc1nc(Sc2c[nH]c3ccccc23)cc(N2CCOCC2)n1`, in that order: 22.5 µM, 28.4 µM, 21.8 µM and 6.93 µM.
As for `COc1ccc(NC(=O)Nc2nc(Sc3c[nH]c4ccccc34)cc(N3CCOCC3)n2)cc1`, the half-maximal inhibitory concentration (IC50) in the experiment on HepG2 was 10.3 µM; with PC-3, 12.5 µM; with A549 it was 33.4 µM; in the experiment on MDA-MB-231 [1], 7.94 µM.
For the compound `Cc1ccc(NC(=O)Nc2nc(Nc3ccccc3)cc(Sc3c[nH]c4ccccc34)n2)cc1`, the concentration for half-maximal inhibition (IC50) with HepG2 stood at 14.9 µM; with PC-3, 18.4 µM; with A549, 23.4 µM; in the experiment on MDA-MB-231 [1], 13.4 µM.
The matching figures for `COc1ccc(NC(=O)Nc2nc(Sc3c[nH]c4ccccc34)cc(N3CCN(c4ccccn4)CC3)n2)cc1`: 11.4 µM, 33.4 µM, above 50 µM and 28.4 µM.
Consider `O=C(Nc1ccccc1)Nc1nc(Sc2c[nH]c3ccccc23)cc(N2CCOCC2)n1`, for which the half-maximal inhibitory concentration (IC50) in the experiment on HepG2 amounted to 7.14 µM; in the experiment on PC-3, 14.1 µM; with A549, 26.1 µM; with MDA-MB-231 [1] it was 12.1 µM.
The matching figures for `COc1ccc(NC(=O)Nc2nc(Sc3c[nH]c4ccccc34)cc(N3CCCCC3)n2)cc1`: 17.1 µM, 17.4 µM, 13.5 µM and 7.26 µM.
The matching figures for `O=C(Nc1ccc(Cl)cc1)Nc1nc(Sc2c[nH]c3ccccc23)cc(N2CCCCC2)n1`: 14.8 µM, 42.5 µM, 18.6 µM and 10.1 µM.
The matching figures for `Cc1cc(Cl)ccc1NC(=O)Nc1nc(Sc2c[nH]c3ccccc23)cc(N2CCN(Cc3ccccc3)CC2)n1`: 11.7 µM, 22.4 µM, above 50 µM and 22.1 µM.
As to `O=C(Nc1ccccc1)Nc1nc(Sc2c[nH]c3ccccc23)cc(N2CCCC2)n1`, the half-inhibitory concentration (IC50) was found to be 11.4 µM in the experiment on HepG2, 14.9 µM with PC-3, 21.2 µM in the experiment with A549 and 7.89 µM in the experiment with MDA-MB-231 [1].
The matching figures for `Cc1cc(Cl)ccc1NC(=O)Nc1nc(NC2CC2)cc(Sc2c[nH]c3ccccc23)n1`: 9.74 µM, 11.1 µM, 31.5 µM and 14.6 µM.
The matching figures for `Cc1cc(Cl)ccc1NC(=O)Nc1nc(Sc2c[nH]c3ccccc23)cc(N2CCN(c3ccccn3)CC2)n1`: 7.64 µM, 19.8 µM, above 50 µM and 34.7 µM.
The matching figures for `COc1ccc(NC(=O)Nc2nc(Sc3c[nH]c4ccccc34)cc(N3CCN(Cc4ccccc4)CC3)n2)cc1`: 21.4 µM, 16.7 µM, 42.3 µM and 8.92 µM.
Take `O=C(Nc1ccccc1)Nc1nc(Sc2c[nH]c3ccccc23)cc(N2CCN(c3ccccn3)CC2)n1`: the half-inhibitory concentration (IC50) came out at 8.93 µM in the experiment on HepG2, 21.6 µM in the experiment with PC-3, 30.2 µM in the experiment with A549 and 19.5 µM with MDA-MB-231 [1].
Turning to `Cc1cc(Cl)ccc1NC(=O)Nc1nc(Nc2ccccc2)cc(Sc2c[nH]c3ccccc23)n1`, the IC50 with HepG2 is 8.37 µM; in the experiment on PC-3, 41.9 µM; in the experiment on A549 it was above 50 µM; with MDA-MB-231 [1], 17.1 µM.
For the compound `O=C(Nc1ccccc1)Nc1nc(Nc2ccc(Cl)cc2)cc(Sc2c[nH]c3ccccc23)n1`, the IC50 in the experiment with HepG2 is 12.6 µM; in the experiment on PC-3 it was 32.3 µM; in the experiment with A549 it was 48.4 µM; in the experiment on MDA-MB-231 [1] it was 10.3 µM.
The matching figures for `O=C(Nc1ccccc1)Nc1nc(NC2CC2)cc(Sc2c[nH]c3ccccc23)n1`: 14.3 µM, 17.5 µM, above 50 µM and 7.86 µM.
Take `O=C(Nc1ccccc1)Nc1nc(Sc2c[nH]c3ccccc23)cc(N2CCCCC2)n1`: the half-maximal inhibitory concentration (IC50) with HepG2 was 20.9 µM; in the experiment with PC-3, 12.1 µM; with A549 it was 33.1 µM; with MDA-MB-231 [1], 8.13 µM.
With `CNC(=O)c1cc(Oc2ccc(NC(=O)Nc3ccc(Cl)c(C(F)(F)F)c3)cc2)ccn1` [SORAFENIB], the inhibition entry in the experiment with MDA-MB-231 [2] and with MDA-MB-231 [4] was “Active” each time. Further, the inhibition entry with HUVEC [3] and in the experiment with HUVEC [5] was “Dose-dependent effect” each time. Further, the IC50 came to 5.78 µM with HepG2, 9.77 µM in the experiment with PC-3 and 11.8 µM in the experiment with MDA-MB-231 [1].
As for `Cc1cc(Cl)ccc1NC(=O)Nc1nc(Sc2c[nH]c3ccccc23)cc(N2CCOCC2)n1`, the IC50 in the experiment with HepG2 was 8.26 µM; in the experiment with PC-3, 33.8 µM; with A549 it was above 50 µM; with MDA-MB-231 [1] it was 8.65 µM.
